ChEMBL document CHEMBL1154852, “Design, synthesis and pharmacological screening of potential anticonvulsant agents using hybrid approach” (Eur J Med Chem, 2010)

Columns and labels:
Mus musculus [1] = assay: Anticonvulsant activity in Swiss albino mouse assessed as inhibition of isoniazide hydrazone-induced seizure at 10 mg/kg, ip administered 30 mins before isoniazide hydrazone challenge measured after 1 hr; type: functional; settings: route intraperitoneal
Outline: (§1)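 Swiss albino mice, 30–35 g, given test drug 10 or 30 mg/kg i.p.; INH 250 mg/kg i.p. injected 30 min later. Animals showing excitement, myoclonic jerks, clonic and maximal seizures grouped, n=6. Readout: reduction of seizure duration (sec). Reference standard diazepam. Mean ± SEM; one-way ANOVA with Student–Newman–Keuls test.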

Mus musculus [2] = assay: Toxicity in ip dosed Swiss albino mouse assessed as assessed as decrease in fall of time after 30 mins by rotarod test; type: organism-based; settings: in vivo, 0.5 h
Mus musculus [3] = assay: Anticonvulsant activity in Swiss albino mouse assessed as reduction of supramaximal electroshock-induced hind limb tonic extension response at 30 mg/kg, ip administered 30 mins before SME challenge measured after 1 hr; type: functional, Hindlimb; settings: route intraperitoneal
Outline: (§2)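 Swiss albino mice of either sex, 30–35 g, n=6 per group, dosed 10 or 30 mg/kg i.p.; diazepam 5 mg/kg as standard. After 1 h, electroshock 42 mA for 0.2 s via ear electrodes. Readout: duration of hind limb extension phase (sec). Mean ± SEM; one-way ANOVA with Student–Newman–Keuls test.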

Mus musculus [4] = assay: Toxicity in ip dosed Swiss albino mouse assessed as decrease in locomotor activity after 30 mins by actophotometer; type: organism-based; settings: in vivo, 0.5 h
Outline: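 Actophotometer test in six mice per group, dosed 10 or 30 mg/kg i.p.; vehicle control 0.2% Tween 80 (0.3 ml/kg); diazepam 5 mg/kg as standard. Scored 30 min after dosing: beam interruptions counted over 10 min after 1 min acclimatization, before versus after treatment. Mean ± SEM.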

Mus musculus [5] = assay: Anticonvulsant activity in Swiss albino mouse assessed as reduction of supramaximal electroshock-induced hind limb tonic extension response at 10 mg/kg, ip administered 30 mins before SME challenge measured after 1 hr; type: functional, Hindlimb; settings: route intraperitoneal; outline: as §2
Mus musculus [6] = assay: Anticonvulsant activity in Swiss albino mouse assessed as inhibition of isoniazide hydrazone-induced seizure at 30 mg/kg, ip administered 30 mins before isoniazide hydrazone challenge measured after 1 hr; type: functional; settings: route intraperitoneal; outline: as §1

Row | SMILES | Activity (Mus musculus [1]) | Activity (Mus musculus [2]) | Activity (Mus musculus [3]) | Activity (Mus musculus [4]) | Activity (Mus musculus [5]) | Activity (Mus musculus [6])
1 | COc1ccc(C2Nc3ccccc3N=C3C2SC(/C=C/c2ccccc2)N3NC(=O)c2c(C)csc2NC(=O)c2ccccc2)cc1 (stereo not drawn) | 101.83 s | Non-toxic | 14.907 s | Non-toxic | 15.328 s | 108.5 s
2 | Cc1csc(NC(=O)c2ccccc2)c1C(=O)NN1C2=Nc3ccccc3NC(c3cccc([N+](=O)[O-])c3)C2SC1/C=C/c1ccccc1 (stereo not drawn) | 71.33 s | Non-toxic | 14.907 s | Non-toxic | 15.328 s | 78.833 s
3 | Cc1csc(NC(=O)c2ccccc2)c1C(=O)NN1C2=Nc3ccccc3NC(c3ccc(N(C)C)cc3)C2SC1/C=C/c1ccccc1 (stereo not drawn) | 92.33 s | Non-toxic | 13 s | Non-toxic | 13.355 s | 95.33 s
4 | Cc1csc(NC(=O)c2ccccc2)c1C(=O)NN1C2=Nc3ccccc3NC(c3ccccc3Cl)C2SC1/C=C/c1ccccc1 (stereo not drawn) | 81.833 s | Non-toxic | 13.632 s | Non-toxic | 14.54 s | 83.33 s
5 | Cc1csc(NC(=O)c2ccccc2)c1C(=O)NN1C2=Nc3ccccc3NC(c3ccccc3O)C2SC1/C=C/c1ccccc1 (stereo not drawn) | 85.5 s | Non-toxic | 14.263 s | Non-toxic | 13.228 s | 87.667 s
6 | CN1C(=O)CN=C(c2ccccc2)c2cc(Cl)ccc21 [DIAZEPAM] |  | Non-toxic |  | Non-toxic |  | 
7 | Cc1csc(NC(=O)c2ccccc2)c1C(=O)NN1C2=Nc3ccccc3NC(c3ccc(F)cc3)C2SC1/C=C/c1ccccc1 (stereo not drawn) | 69.833 s | Non-toxic | 15.408 s | Non-toxic | 16.442 s | 74 s
